The values that follow come from ChEMBL document CHEMBL1121628, “Synthesis of isomeric thienobenzothiazines and their effect on dopamine metabolism in rat brain” (1980).

What all share (format): functional
The species entered for experiment [1] is Rattus norvegicus. Put plainly: Effective dose causing a homovanillic acid (HVA) concentration three fold the control level in rat striatum. In short, it runs like this:
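Male albino Wistar rats (180-250 g) received drug i.p. in 0.9% NaCl with a little ascorbic acid, made fresh and kept from light. Controls got saline-ascorbic acid. Rats were decapitated 2 h later and the corpus striatum dissected. HVA was read fluorometrically as the mean of left and right striata. Four to six doses, 3-6 rats each; threefold-HVA dose taken from log dose-response curves.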

The subject of experiment [2] is Rattus norvegicus. Put plainly: Tested for neuroleptic activity by measuring the increase in homovanillic acid (HVA) level in rat nucleus accumbens at dosage of 10 umol/kg.
For experiment [3], the system named is Rattus norvegicus. As to the kind of experiment: Tested for neuroleptic activity by measuring the increase in homovanillic acid (HVA) level in rat corpus striatum at dosage of 10 umol/kg. In short, it runs like this: (§1)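 Wistar male rats (180-250 g) were dosed i.p. at the stated level in fresh, light-protected 0.9% NaCl with a little ascorbic acid; controls received saline-ascorbic acid. They were decapitated at 2 h and the corpus striatum removed. HVA was assayed by a semiautomatic fluorometric method, averaging both striata, with 3-6 rats per dose. Values are expressed as % of control HVA.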

For experiment [4], the system named is Rattus norvegicus. Put plainly: Tested for neuroleptic activity by measuring the increase in homovanillic acid (HVA) level in rat corpus striatum at dosage of 20 umol/kg. In outline:
as §1

The subject of experiment [5] is Rattus norvegicus. As to the kind of experiment: Tested for neuroleptic activity by measuring the increase in homovanillic acid (HVA) level in rat corpus striatum at dosage of 50 umol/kg. In outline: as §1
The test system of experiment [6] is Rattus norvegicus. As to the kind of experiment: Tested for neuroleptic activity by measuring the increase in homovanillic acid (HVA) level in rat nucleus accumbens at dosage of 50 umol/kg.
The test system of experiment [7] is Rattus norvegicus. As to the kind of experiment: Tested for neuroleptic activity by measuring the increase in homovanillic acid (HVA) level in rat tuberculum olfactorium at dosage of 10 umol/kg. In short, it runs like this:
(§2)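 Freshly made in 0.9% NaCl with a little ascorbic acid and kept from light, given ip to male Wistar rats (180-250 g); controls got saline-ascorbic acid. Rats decapitated 2 h post-dose and the brain region dissected. HVA was measured by a semiautomatic fluorometric method and expressed as % of control levels. 3-6 rats per dose.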

For experiment [8], the system named is Rattus norvegicus. As to the kind of experiment: Tested for neuroleptic activity by measuring the increase in homovanillic acid (HVA) level in rat corpus striatum at dosage of 30 umol/kg. In outline: as §1
The subject of experiment [9] is Rattus norvegicus. As to the kind of experiment: Tested for neuroleptic activity by measuring the increase in homovanillic acid (HVA) level in rat tuberculum olfactorium at dosage of 30 umol/kg. In short, it runs like this:
as §2

Experiment [10] concerns Rattus norvegicus. Put plainly: Tested for neuroleptic activity by measuring the increase in homovanillic acid (HVA) level in rat tuberculum olfactorium at dosage of 20 umol/kg. In outline: as §2
Experiment [11] relates to Rattus norvegicus. Put plainly: Tested for neuroleptic activity by measuring the increase in homovanillic acid (HVA) level in rat nucleus accumbens at dosage of 30 umol/kg.
Experiment [12] concerns Rattus norvegicus. Put plainly: Tested for neuroleptic activity by measuring the increase in homovanillic acid (HVA) level in rat tuberculum olfactorium at dosage of 50 umol/kg. In short, it runs like this: as §2
The test system of experiment [13] is Rattus norvegicus. Put plainly: Tested for neuroleptic activity by measuring the increase in homovanillic acid (HVA) level in rat nucleus accumbens at dosage of 20 umol/kg.
The subject of experiment [14] is Rattus norvegicus. As to the kind of experiment: Tested for neuroleptic activity by measuring the increase in homovanillic acid (HVA) level in rat nucleus accumbens at dosage of 15 umol/kg. In short, it runs like this: as §2
The test system of experiment [15] is Rattus norvegicus. Put plainly: Tested for neuroleptic activity by measuring the increase in homovanillic acid (HVA) level in rat corpus striatum at dosage of 5 umol/kg. In outline: as §1
Experiment [16] concerns Rattus norvegicus. Put plainly: Tested for neuroleptic activity by measuring the increase in homovanillic acid (HVA) level in rat nucleus accumbens at dosage of 5 umol/kg.
Experiment [17] concerns Rattus norvegicus. Put plainly: Tested for neuroleptic activity by measuring the increase in homovanillic acid (HVA) level in rat tuberculum olfactorium at dosage of 25 umol/kg. In outline: as §2
Experiment [18] deals with Rattus norvegicus. As to the kind of experiment: Tested for neuroleptic activity by measuring the increase in homovanillic acid (HVA) level in rat tuberculum olfactorium at dosage of 5 umol/kg. In short, it runs like this: as §2
Experiment [19] has as its system Rattus norvegicus. As to the kind of experiment: Tested for neuroleptic activity by measuring the increase in homovanillic acid (HVA) level in rat corpus striatum at dosage of 25 umol/kg. In short, it runs like this:
as §1

Experiment [20] deals with Rattus norvegicus. As to the kind of experiment: Tested for neuroleptic activity by measuring the increase in homovanillic acid (HVA) level in rat nucleus accumbens at dosage of 25 umol/kg.
Experiment [21] has as its system Rattus norvegicus. Put plainly: Tested for neuroleptic activity by measuring the increase in homovanillic acid (HVA) level in rat corpus striatum at dosage of 15 umol/kg. In short, it runs like this:
as §1

The subject of experiment [22] is Rattus norvegicus. Put plainly: Tested for neuroleptic activity by measuring the increase in homovanillic acid (HVA) level in rat tuberculum olfactorium at dosage of 15 umol/kg. In outline: as §2
Experiment [23] relates to Rattus norvegicus. Put plainly: Tested for neuroleptic activity by measuring the increase in homovanillic acid (HVA) level in rat corpus striatum at dosage of 75 umol/kg. In short, it runs like this: as §1
Experiment [24] relates to Rattus norvegicus. Put plainly: Tested for neuroleptic activity by measuring the increase in homovanillic acid (HVA) level in rat tuberculum olfactorium at dosage of 75 umol/kg. In outline:
as §2

The subject of experiment [25] is Rattus norvegicus. Put plainly: Tested for neuroleptic activity by measuring the increase in homovanillic acid (HVA) level in rat nucleus accumbens at dosage of 75 umol/kg.

The structures appear in SMILES notation.

On to `CN(C)CCCN1c2cc(Cl)ccc2Sc2ccsc21`, for which the ED300 in experiment [1] was 350 µM/kg.

As for `CN(C)CCCN1c2cc(C(F)(F)F)ccc2Sc2sccc21`, the HVA control in experiment [2] is 250%; in [3] it was 320%; in experiment [4], 410%; in [5], 510%; in [6], 510%; in experiment [7], 180%. Also, the HVA control was 430% in experiment [8]; 280% in experiment [9]; 240% in experiment [10]; 360% in experiment [11]; 300% in experiment [12]; 350% in experiment [13]. For the same molecule, the ED300 in [1] amounted to 6.1 µM/kg.

Molecule `CN(C)CCCN1c2ccccc2Sc2cscc21` had an ED300 in experiment [1] of 460 µM/kg.

With `CN(C)CCCN1c2cscc2Sc2ccc(C(F)(F)F)cc21`, the HVA control in experiment [2] came out at 185%; in experiment [14], 260%; in experiment [15] it was 140%; in experiment [3], 310%; in experiment [16] it was 125%; in experiment [17], 270%. For the same molecule, the HVA control came out at 100% in experiment [18]; 160% in experiment [7]; 445% in experiment [19]; 390% in experiment [20]; 340% in [21]; 210% in experiment [22]. Also, the ED300 in experiment [1] amounted to 9.2 µM/kg.

The molecule `CN(C)CCCN1c2cscc2Sc2ccc(Cl)cc21` yielded an ED300 in experiment [1] of 19.2 µM/kg.

Take `CN(C)CCCN1c2cc(C(F)(F)F)ccc2Sc2ccsc21`: the HVA control in experiment [14] is on record as 100%; in [23], 440%; in experiment [5], 310%; in experiment [6], 180%; in [24], 200%; in experiment [21] it was 130%. Further, the HVA control in experiment [12] is given as 150%; in experiment [25], 375%. Also, the ED300 in experiment [1] was 30.1 µM/kg.

As for `CN(C)CCCN1c2ccccc2Sc2sccc21`, in experiment [1], the ED300 was found to be 480 µM/kg.

`CN(C)CCCN1c2cc(Cl)ccc2Sc2sccc21`: the ED300 in experiment [1] is 36 µM/kg.

Take `Cl.OCCN1CCN(CCCN2c3ccccc3Sc3sccc32)CC1`: the ED300 in experiment [1] worked out at 18.9 µM/kg.

Turning to `Cl.OCCN1CCN(CCCN2c3cc(Cl)ccc3Sc3sccc32)CC1`, the ED300 in experiment [1] was 3.27 µM/kg.

`Cl.OCCN1CCN(CCCN2c3cc(C(F)(F)F)ccc3Sc3ccsc32)CC1`: the ED300 in experiment [1] stood at 4 µM/kg.

For `Cl.OCCN1CCN(CCCN2c3cc(C(F)(F)F)ccc3Sc3sccc32)CC1`, in experiment [1], the ED300 amounted to 0.75 µM/kg.

For `Cl.OCCN1CCN(CCCN2c3cscc3Sc3ccc(C(F)(F)F)cc32)CC1`, the ED300 in [1] came out at 0.54 µM/kg.

`Cl.OCCN1CCN(CCCN2c3cc(Cl)ccc3Sc3ccsc32)CC1`: the ED300 in experiment [1] was determined as 20.5 µM/kg.

`Cl.OCCN1CCN(CCCN2c3cscc3Sc3ccc(Cl)cc32)CC1` gave an ED300 in experiment [1] of 1.5 µM/kg.

Consider `Cl.OCCN1CCN(CCCN2c3ccccc3Sc3cscc32)CC1`, for which, in experiment [1], the ED300 is 13.7 µM/kg.
